ChEMBL document CHEMBL5058577, “EUbOPEN Chemogenomics Library 2 (Multiplex)” (2022)

Test system: U2OS
Assay: Multiplex assay against U2OS
Format: toxicity, cell-based
Conditions: human
In short: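 Live cells were stained at seeding with Hoechst33342, BioTracker Green Microtubule Cytoskeleton Dye, MitoTracker Red and Annexin V Alexa Fluor 680, then imaged on a CQ1 microscope at 37°C and 5% CO2 after compound addition. CellPathfinder machine-learning gating split cells into Hoechst high-intensity objects or normal cells. Normal cells were split into healthy, pyknosed or fragmented nuclei, and pyknosed cells into mitotic or apoptotic. Tubulin, mitochondrial-mass and membrane-permeability phenotypes are per cents of healthy-nucleus cells.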

[1] = 12 h, 1 µM, compound concentration 1 uM, replicate 1
[2] = 12 h, 1 µM, compound concentration 1 uM, replicate 2
[3] = 12 h, 10 µM, compound concentration 10 uM, replicate 1
[4] = 12 h, 10 µM, compound concentration 10 uM, replicate 2
[5] = 24 h, 1 µM, compound concentration 1 uM, replicate 1
[6] = 24 h, 1 µM, compound concentration 1 uM, replicate 2
[7] = 24 h, 10 µM, compound concentration 10 uM, replicate 1
[8] = 24 h, 10 µM, compound concentration 10 uM, replicate 2
[9] = 48 h, 1 µM, compound concentration 1 uM, replicate 1
[10] = 48 h, 1 µM, compound concentration 1 uM, replicate 2
[11] = 48 h, 10 µM, compound concentration 10 uM, replicate 1
[12] = 48 h, 10 µM, compound concentration 10 uM, replicate 2

## O=C(O)CCC/C=C\CC1C(O)CC(O)C1/C=C/C(O)COc1cccc(Cl)c1 (centres undefined) [CLOPROSTENOL]
[1]
  Population Apoptotic (%): 77%
  Population Fragmented Nuclei (%): 30%
  Population Healthy Nuclei (%): 60%
  Population Hoechst High Intensity Objects (%): 3%
  Population Membrane Permeable-Phenotype (%): 2%
  Population Mitochondria Different-Phenotype (%): 0%
  Population Mitotic Cells (%): 22%
  Population Normal (%): 96%
  Population Pyknosed Nuclei (%): 9%
  Population Tubulin-Different-Phenotype (%): 1%
  Total Cell Count: 201
[2]
  Population Apoptotic (%): 75%
  Population Fragmented Nuclei (%): 11%
  Population Healthy Nuclei (%): 82%
  Population Hoechst High Intensity Objects (%): 0%
  Population Membrane Permeable-Phenotype (%): 6%
  Population Mitochondria Different-Phenotype (%): 3%
  Population Mitotic Cells (%): 25%
  Population Normal (%): 100%
  Population Pyknosed Nuclei (%): 6%
  Population Tubulin-Different-Phenotype (%): 2%
  Total Cell Count: 129
[3]
  Population Apoptotic (%): 92%
  Population Fragmented Nuclei (%): 28%
  Population Healthy Nuclei (%): 60%
  Population Hoechst High Intensity Objects (%): 2%
  Population Membrane Permeable-Phenotype (%): 8%
  Population Mitochondria Different-Phenotype (%): 1%
  Population Mitotic Cells (%): 7%
  Population Normal (%): 97%
  Population Pyknosed Nuclei (%): 10%
  Population Tubulin-Different-Phenotype (%): 3%
  Total Cell Count: 272
[4]
  Population Apoptotic (%): 45%
  Population Fragmented Nuclei (%): 9%
  Population Healthy Nuclei (%): 81%
  Population Hoechst High Intensity Objects (%): 0%
  Population Membrane Permeable-Phenotype (%): 9%
  Population Mitochondria Different-Phenotype (%): 6%
  Population Mitotic Cells (%): 54%
  Population Normal (%): 100%
  Population Pyknosed Nuclei (%): 8%
  Total Cell Count: 131
[5]
  Population Apoptotic (%): 81%
  Population Fragmented Nuclei (%): 24%
  Population Healthy Nuclei (%): 63%
  Population Hoechst High Intensity Objects (%): 1%
  Population Membrane Permeable-Phenotype (%): 4%
  Population Mitochondria Different-Phenotype (%): 2%
  Population Mitotic Cells (%): 18%
  Population Normal (%): 98%
  Population Pyknosed Nuclei (%): 11%
  Population Tubulin-Different-Phenotype (%): 2%
  Total Cell Count: 237
[6]
  Population Apoptotic (%): 75%
  Population Fragmented Nuclei (%): 15%
  Population Healthy Nuclei (%): 77%
  Population Hoechst High Intensity Objects (%): 0%
  Population Membrane Permeable-Phenotype (%): 6%
  Population Mitotic Cells (%): 25%
  Population Normal (%): 100%
  Population Pyknosed Nuclei (%): 7%
  Population Tubulin-Different-Phenotype (%): 4%
  Total Cell Count: 157
[7]
  Population Apoptotic (%): 90%
  Population Fragmented Nuclei (%): 23%
  Population Healthy Nuclei (%): 66%
  Population Hoechst High Intensity Objects (%): 2%
  Population Membrane Permeable-Phenotype (%): 7%
  Population Mitochondria Different-Phenotype (%): 2%
  Population Mitotic Cells (%): 10%
  Population Normal (%): 97%
  Population Pyknosed Nuclei (%): 10%
  Population Tubulin-Different-Phenotype (%): 3%
  Total Cell Count: 306
[8]
  Population Apoptotic (%): 70%
  Population Fragmented Nuclei (%): 11%
  Population Healthy Nuclei (%): 82%
  Population Hoechst High Intensity Objects (%): 0%
  Population Membrane Permeable-Phenotype (%): 11%
  Population Mitochondria Different-Phenotype (%): 4%
  Population Mitotic Cells (%): 30%
  Population Normal (%): 100%
  Population Pyknosed Nuclei (%): 5%
  Population Tubulin-Different-Phenotype (%): 4%
  Total Cell Count: 177
[9]
  Population Apoptotic (%): 89%
  Population Fragmented Nuclei (%): 20%
  Population Healthy Nuclei (%): 70%
  Population Hoechst High Intensity Objects (%): 1%
  Population Membrane Permeable-Phenotype (%): 2%
  Population Mitochondria Different-Phenotype (%): 1%
  Population Mitotic Cells (%): 10%
  Population Normal (%): 98%
  Population Pyknosed Nuclei (%): 8%
  Population Tubulin-Different-Phenotype (%): 0%
  Total Cell Count: 344
[10]
  Population Apoptotic (%): 81%
  Population Fragmented Nuclei (%): 11%
  Population Healthy Nuclei (%): 81%
  Population Hoechst High Intensity Objects (%): 0%
  Population Membrane Permeable-Phenotype (%): 6%
  Population Mitochondria Different-Phenotype (%): 3%
  Population Mitotic Cells (%): 18%
  Population Normal (%): 99%
  Population Pyknosed Nuclei (%): 7%
  Population Tubulin-Different-Phenotype (%): 2%
  Total Cell Count: 229
[11]
  Population Apoptotic (%): 91%
  Population Fragmented Nuclei (%): 18%
  Population Healthy Nuclei (%): 67%
  Population Hoechst High Intensity Objects (%): 3%
  Population Membrane Permeable-Phenotype (%): 6%
  Population Mitochondria Different-Phenotype (%): 1%
  Population Mitotic Cells (%): 8%
  Population Normal (%): 96%
  Population Pyknosed Nuclei (%): 14%
  Population Tubulin-Different-Phenotype (%): 4%
  Total Cell Count: 396
[12]
  Population Apoptotic (%): 84%
  Population Fragmented Nuclei (%): 12%
  Population Healthy Nuclei (%): 82%
  Population Hoechst High Intensity Objects (%): 2%
  Population Membrane Permeable-Phenotype (%): 10%
  Population Mitochondria Different-Phenotype (%): 2%
  Population Mitotic Cells (%): 15%
  Population Normal (%): 97%
  Population Pyknosed Nuclei (%): 5%
  Total Cell Count: 246
